Measurements published in ChEMBL document CHEMBL1287785, “Synthesis and in vitro evaluation of novel coumarin-chalcone hybrids as potential anticancer agents” (Bioorg Med Chem Lett, 2010).

Assays:
Type in all cases: functional, cell-based
KB = assay: Cytotoxicity against human KB cells after 48 hrs by sulforhodamine B assay
Summary of the method: (§1)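 Cells kept below passage 15 in recommended medium with 10% FBS, gentamycin and amphotericin B, 37 °C, 5% CO₂. Seeded at 1 × 10⁴ cells/well overnight, then given serial two-fold dilutions (100 to 1.6) for 48 h, with untreated controls. Fixed in ice-cold 50% TCA, stained with 0.4% SRB in 1% acetic acid, read at 540 nm. IC₅₀ from dose–response curves of % growth inhibition.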

NIH3T3 = assay: Cytotoxicity against mouse NIH/3T3 cells after 48 hrs by sulforhodamine B assay; summary of the method: as §1
MCF7 = assay: Cytotoxicity against human MCF7 cells after 48 hrs by sulforhodamine B assay; summary of the method: as §1
C-33-A = assay: Cytotoxicity against human C33A cells after 48 hrs by sulforhodamine B assay; summary of the method: as §1
A549 = assay: Cytotoxicity against human A549 cells after 48 hrs by sulforhodamine B assay; summary of the method: as §1
[1] = Homo sapiens, KB, 48 h, read-out: IC50
[2] = Homo sapiens, C-33-A, 48 h, read-out: IC50
[3] = Homo sapiens, MCF7, 48 h, read-out: IC50
[4] = Homo sapiens, A549, 48 h, read-out: IC50
[5] = Mus musculus, NIH3T3, 48 h, read-out: IC50

Structure (SMILES) | IC50 (KB; kb) | IC50 (NIH3T3; nih3t3) | IC50 (MCF7; mcf7) | IC50 (C-33-A; c-33-a) | IC50 (A549; a549) | IC50 (KB; [1]) | IC50 (C-33-A; [2]) | IC50 (MCF7; [3]) | IC50 (A549; [4]) | IC50 (NIH3T3; [5])
CC(=O)c1cc2cc(/C=C/C(=O)c3ccc(Cl)cc3)c3ccccc3c2oc1=O | Not Active | Not Active | Not Active | Not Active | Not Active |  |  |  |  | 
COC(=O)c1cc2cc(/C=C/C(=O)c3ccc(Cl)cc3)c3ccccc3c2oc1=O | Not Active | Not Active | Not Active | Not Active | Not Active |  |  |  |  | 
CCOC(=O)c1cc2cc(/C=C/C(=O)c3ccccc3)c3ccccc3c2oc1=O | Not Active | Not Active | Not Active | Not Active | Not Active |  |  |  |  | 
CCOC(=O)c1cc2cc(/C=C/C(=O)c3ccc(C)cc3)c3ccccc3c2oc1=O | Not Active | Not Active | Not Active | Not Active | Not Active |  |  |  |  | 
CCOC(=O)c1cc2cc(/C=C/C(=O)c3ccc(Cl)cc3)c3ccccc3c2oc1=O | Not Active | Not Active | Not Active | Not Active | Not Active |  |  |  |  | 
CCC(C)c1cc(C=O)cc2cc(C(=O)OC)c(=O)oc12 (configuration not stated) |  | Not Active | Not Active |  | Not Active | 146 µM | 88 µM |  |  | 
CCOC(=O)c1cc2cc(C=O)cc(C(C)CC)c2oc1=O (configuration not stated) |  | Not Active |  |  |  | 132 µM | 64.3 µM |  |  | 
CCC(C)c1cc(/C=C/C(=O)c2ccc(Cl)cc2)cc2cc(C(C)=O)c(=O)oc12 (configuration not stated) | Not Active | Not Active | Not Active | Not Active | Not Active |  |  |  |  | 
CCC(C)c1cc(/C=C/C(=O)c2ccccc2)cc2cc(C(=O)OC)c(=O)oc12 (configuration not stated) |  | Not Active |  |  |  | 13.4 µM | 6.28 µM | 11.4 µM | 10.7 µM | 
CCC(C)c1cc(/C=C/C(=O)c2ccc(Cl)cc2)cc2cc(C(=O)OC)c(=O)oc12 (configuration not stated) |  |  |  |  |  | 28.2 µM | 5.9 µM | 10.8 µM | 16.7 µM | 42.4 µM
CCOC(=O)c1cc2cc(/C=C/C(=O)c3ccccc3)cc(C(C)CC)c2oc1=O (configuration not stated) |  | Not Active |  |  |  | 10.5 µM | 8.12 µM | 88.1 µM | 12.9 µM | 
CCOC(=O)c1cc2cc(/C=C/C(=O)c3ccc(C)cc3)cc(C(C)CC)c2oc1=O (configuration not stated) |  | Not Active |  |  |  | 18 µM | 3.59 µM | 81.1 µM | 32.8 µM | 
CCOC(=O)c1cc2cc(/C=C/C(=O)c3ccc(Cl)cc3)cc(C(C)CC)c2oc1=O (configuration not stated) |  |  |  |  |  | 14.3 µM | 4.54 µM | 11.1 µM | 12.8 µM | 38.4 µM
CC(=O)c1cc2cc(C=O)c3ccccc3c2oc1=O |  | Not Active |  |  | Not Active | 109 µM | 72.8 µM | 147 µM |  | 
CCC(C)c1cc(C=O)cc2cc(C(C)=O)c(=O)oc12 (configuration not stated) |  | Not Active |  |  | Not Active | 176 µM | 70 µM | 141 µM |  | 
COC(=O)c1cc2cc(C=O)c3ccccc3c2oc1=O |  |  |  |  |  | 57.9 µM | 30.1 µM | 61.7 µM | 75.7 µM | 66 µM
CCOC(=O)c1cc2cc(C=O)c3ccccc3c2oc1=O |  | Not Active |  |  | Not Active | 124 µM | 93.5 µM | 155 µM |  | 
CC(=O)c1cc2cc(/C=C/C(=O)c3ccccc3)c3ccccc3c2oc1=O | Not Active | Not Active | Not Active | Not Active | Not Active |  |  |  |  | 
CC(=O)c1cc2cc(/C=C/C(=O)c3ccc(C)cc3)c3ccccc3c2oc1=O | Not Active | Not Active | Not Active | Not Active | Not Active |  |  |  |  | 
COC(=O)c1cc2cc(/C=C/C(=O)c3ccccc3)c3ccccc3c2oc1=O |  | Not Active |  |  | Not Active | 90.8 µM | 62.4 µM | 103 µM |  | 
COC(=O)c1cc2cc(/C=C/C(=O)c3ccc(C)cc3)c3ccccc3c2oc1=O |  | Not Active |  |  | Not Active | 70.4 µM | 52 µM | 118 µM |  | 
COc1cccc2c1C(=O)c1c(O)c3c(c(O)c1C2=O)C[C@@](O)(C(=O)CO)C[C@@H]3O[C@H]1C[C@H](N)[C@H](O)[C@H](C)O1 [DOXORUBICIN] |  |  |  |  |  | 0.22 µM | 0.82 µM | 0.61 µM | 0.52 µM | 
